Experimental data published in ChEMBL document CHEMBL3272019, “Synthesis and some properties and antitumor effects of the actinomycin lactam analog, (di(1-L-alpha, beta-diaminopropionic))actinomycin D1” (1976).
≈ marks a conversion by molar mass, not a printed value. Calls of active or inactive are those of the source. The rule behind the calls is not given here. Starred links: 1 amine or outer side, 2 acyl side, 3 side chain; linkers in the order of their positions; H or OH if unused. Positions of bridges follow the written chain, without caps; N, C: chain ends. Non-standard residues stand in square brackets, D forms with d. Residues, ends and D or L forms follow the SMILES beside them. Chains are numbered I, II in the order given. Actinocin(1to9) = Cc1c2oc3c(C)ccc(C(=O)[*:2])c3nc-2c(C(=O)[*:1])c(N)c1=O; NMeV = CN[C@H](C(=O)O)C(C)C; Sar = CNCC(=O)O

Assays:
[1] = tested on: Calf thymus DNA; experiment: Binding affinity to calf thymus DNA at 34.5 uM by visible and near-UV CD spectrophotometry; assay type: nucleic-acid assay; settings: Bos taurus
Procedure, shortened: (§1)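 Visible and near-UV CD spectra of actinomycin D recorded free and with polynucleotide, in 0.01 M sodium phosphate pH 7.0 at about 23°, in 1-cm tandem cylindrical quartz cells. DNA levels were given as nucleotide phosphorus: PM2 0.54 mM, calf thymus 0.50 mM, poly[d(DAP-A-T)] 0.12 mM and poly[d(DAP-T)] 0.27 mM. Drug concentration was set from the 440 nm extinction coefficient (24450 M⁻¹ cm⁻¹).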

[2] = tested on: B16; experiment: Antitumor activity against mouse B16 cells allografted in BDF1 mouse assessed as increase in life span at 0.4 mg/kg/injection, ip administered as single dose measured on day 60; assay type: functional; settings: 1440 h, route intraperitoneal
Procedure, shortened: (§2)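 B16 melanoma in mice, standard screening method. Schedules were daily on days 1–9, on days 1, 5 and 9, or a single day-1 injection, each over a four- to fivefold dose range. Survival time (range of individual deaths) was recorded, percent increase in life-span computed against untreated controls, and survivors tallied.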

[3] = tested on: Sarcina; experiment: Antibacterial activity against Sarcina subflava assessed as growth inhibition; assay type: functional
[4] = tested on: L1210; experiment: Antitumor activity against mouse L1210 cells allografted in BDF1 mouse assessed as increase in life span at 0.4 mg/kg/injection, ip administered as single dose; assay type: functional; settings: route intraperitoneal
[5] = tested on: L1210; experiment: Antitumor activity against mouse L1210 cells allografted in BDF1 mouse assessed as mean survival time at 0.05 mg/kg/injection, ip administered daily for 9 days (reference value: 9.6 days); assay type: functional; settings: route intraperitoneal
[6] = tested on: Pseudoalteromonas phage PM2; experiment: Binding affinity to bacteriophage PM2 DNA at 31 uM by visible and near-UV CD spectrophotometry; procedure, shortened: as §1
[7] = tested on: B16; experiment: Antitumor activity against mouse B16 cells allografted in BDF1 mouse assessed as mean survival time at 0.4 mg/kg/injection, ip administered as single dose (reference value: 28 days); assay type: functional; settings: route intraperitoneal; procedure, shortened: as §2
[8] = tested on: P388; experiment: Antitumor activity against mouse P388 cells allografted in BDF1 mouse assessed as mean survival time at 0.4 mg/kg/injection, ip administered as single dose (reference value: 10.5 days); assay type: functional; settings: route intraperitoneal
Procedure, shortened: (§3)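 P388 leukaemia: 10⁶ cells implanted ip on day 0 into groups of eight male BDF mice. Dosing was ip daily on days 1–9, on days 1, 5 and 9, or as a single day-1 dose, over four- to fivefold dose ranges. Median survival time (range of deaths) and percent increase in life-span were recorded, with survivors/total counted at day 60.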

[9] = tested on: B16; experiment: Antitumor activity against mouse B16 cells allografted in BDF1 mouse assessed as mean survival time at 0.3 mg/kg/injection, ip administered intermittently on days 1, 5 and 9 (reference value: 28 days); assay type: functional; settings: route intraperitoneal; procedure, shortened: as §2
[10] = tested on: P388; experiment: Antitumor activity against mouse P388 cells allografted in BDF1 mouse assessed as increase in life span at 0.05 mg/kg/injection, ip administered daily for 9 days measured on day 60; assay type: functional; settings: route intraperitoneal; procedure, shortened: as §3
[11] = tested on: P388; experiment: Antitumor activity against mouse P388 cells allografted in BDF1 mouse assessed as increase in life span at 0.3 mg/kg/injection, ip administered intermittently on days 1, 5 and 9 measured on day 60; assay type: functional; settings: 1440 h, route intraperitoneal; procedure, shortened: as §3
[12] = tested on: B16; experiment: Antitumor activity against mouse B16 cells allografted in BDF1 mouse assessed as increase in life span at 0.3 mg/kg/injection, ip administered intermittently on days 1, 5 and 9 measured on day 60; assay type: functional; settings: 1440 h, route intraperitoneal; procedure, shortened: as §2
[13] = tested on: P388; experiment: Antitumor activity against mouse P388 cells allografted in BDF1 mouse assessed as mean survival time at 0.3 mg/kg/injection, ip administered intermittently on days 1, 5 and 9 (reference value: 10.5 days); assay type: functional; settings: route intraperitoneal; procedure, shortened: as §3
[14] = tested on: L1210; experiment: Antitumor activity against mouse L1210 cells allografted in BDF1 mouse assessed as mean survival time at 0.3 mg/kg/injection, ip administered intermittently on days 1, 5 and 9 (reference value: 9.6 days); assay type: functional; settings: route intraperitoneal
[15] = tested on: P388; experiment: Antitumor activity against mouse P388 cells allografted in BDF1 mouse assessed as increase in life span at 0.4 mg/kg/injection, ip administered as single dose measured on day 60; assay type: functional; settings: 1440 h, route intraperitoneal; procedure, shortened: as §3
[16] = species on record: Homo sapiens; experiment: Binding affinity to poly[d(DAP-T)] (unknown origin) at 14.3 uM by visible and near-UV CD spectrophotometry; procedure, shortened: as §1
[17] = tested on: P388; experiment: Antitumor activity against mouse P388 cells allografted in BDF1 mouse assessed as mean survival time at 0.05 mg/kg/injection, ip administered daily for 9 days (reference value: 10.5 days); assay type: functional; settings: route intraperitoneal; procedure, shortened: as §3
[18] = tested on: B16; experiment: Antitumor activity against mouse B16 cells allografted in BDF1 mouse assessed as mean survival time at 0.025 mg/kg/injection, ip administered daily for 9 days (reference value: 28 days); assay type: functional; settings: route intraperitoneal; procedure, shortened: as §2
[19] = tested on: Bacillus subtilis; experiment: Antibacterial activity against Bacillus subtilis Marburg assessed as growth inhibition; assay type: functional
[20] = tested on: Staphylococcus aureus; experiment: Antibacterial activity against Penicillin-resistant Staphylococcus aureus assessed as growth inhibition; assay type: functional
[21] = tested on: L1210; experiment: Antitumor activity against mouse L1210 cells allografted in BDF1 mouse assessed as mean survival time at 0.4 mg/kg/injection, ip administered as single dose (reference value: 9.6 days); assay type: functional; settings: route intraperitoneal
[22] = tested on: L1210; experiment: Antitumor activity against mouse L1210 cells allografted in BDF1 mouse assessed as increase in lifespan at 0.3 mg/kg/injection, ip administered intermittently on days 1, 5 and 9; assay type: functional; settings: route intraperitoneal
[23] = tested on: L1210; experiment: Antitumor activity against mouse L1210 cells allografted in BDF1 mouse assessed as increase in life span at 0.05 mg/kg/injection, ip administered daily for 9 days; assay type: functional; settings: 216 h, route intraperitoneal
[24] = species on record: Homo sapiens; experiment: Binding affinity to poly[d(DAP-A-T)] (unknown origin) at 14.3 uM by visible and near-UV CD spectrophotometry; procedure, shortened: as §1
[25] = tested on: B16; experiment: Antitumor activity against mouse B16 cells allografted in BDF1 mouse assessed as increase in life span at 0.025 mg/kg/injection, ip administered daily for 9 days measured on day 60; assay type: functional; settings: route intraperitoneal; procedure, shortened: as §2

In the case of `Cc1c2oc3c(C)ccc(C(=O)N[C@@H]4C(=O)N[C@H](C(C)C)C(=O)N5CCC[C@H]5C(=O)N(C)CC(=O)N(C)[C@@H](C(C)C)C(=O)O[C@@H]4C)c3nc-2c(C(=O)N[C@@H]2C(=O)N[C@H](C(C)C)C(=O)N3CCC[C@H]3C(=O)N(C)CC(=O)N(C)[C@@H](C(C)C)C(=O)O[C@@H]2C)c(N)c1=O` [DACTINOMYCIN] (I: T[dV]P[Sar][NMeV] / II: T[dV]P[Sar][NMeV]; ester I:1-I:C, II:1-II:C; linker I:N-II:N via Actinocin(1to9)), the Activity [1] is reported as “Active”, the ILS at 0.4 mg/kg [2] is reported as 38% and the MIC [3] is reported as 0.045 µg/mL (≈ 0.0358 µM). The ILS at 0.4 mg/kg [4] was 31%, the MST [5] was 13.6 days and the Activity [6] was “Active”. For the same molecule, the MST [7] was 38.5 days, the MST [8] was 22 days and the MST [9] was 41.5 days. For the same molecule, the ILS at 0.05 mg/kg [10] was 171%, the ILS at 0.3 mg/kg [11] was 262% and the ILS at 0.3 mg/kg [12] was 48%. For the same molecule, the MST [13] was 38 days, the MST [14] was 14 days and the ILS at 0.4 mg/kg [15] was 110%. For the same molecule, the Activity [16] was “Active”, the MST [17] was 28.5 days and the MST [18] was 45 days. The MIC [19] was 0.09 µg/mL (≈ 0.0717 µM), the IC50 ([19]; read-out: ID50 (the source's name)) was 0.05 µg/mL (≈ 0.0398 µM) and the MIC [20] was 0.05 µg/mL (≈ 0.0398 µM). It also gave an MST [21] of 12.6 days, an ILS at 0.3 mg/kg [22] of 45% and an ILS at 0.05 mg/kg [23] of 42%. The Activity [24] was “Active” and the ILS at 0.025 mg/kg [25] was 61%.
